The target in data set [1] is T1, Bile acid receptor (Homo sapiens) (UniProt Q96RI1).
T1 sequence (whole entry): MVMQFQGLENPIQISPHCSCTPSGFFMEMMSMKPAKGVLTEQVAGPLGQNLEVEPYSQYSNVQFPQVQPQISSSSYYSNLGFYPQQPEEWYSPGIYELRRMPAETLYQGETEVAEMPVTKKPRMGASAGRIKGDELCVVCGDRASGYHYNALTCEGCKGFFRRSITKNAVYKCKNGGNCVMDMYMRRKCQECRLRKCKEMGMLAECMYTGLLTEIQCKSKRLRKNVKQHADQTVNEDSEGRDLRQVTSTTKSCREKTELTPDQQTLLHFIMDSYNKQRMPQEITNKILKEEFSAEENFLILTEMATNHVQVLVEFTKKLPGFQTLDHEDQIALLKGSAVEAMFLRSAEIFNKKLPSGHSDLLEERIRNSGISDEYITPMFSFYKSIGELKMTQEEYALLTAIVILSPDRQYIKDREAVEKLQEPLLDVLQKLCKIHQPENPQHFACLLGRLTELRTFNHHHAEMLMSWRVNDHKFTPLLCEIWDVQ
Briefly: Inhibition of GW4064-induced transactivation of FXR (unknown origin) expressed in HEK293T cells at 40 uM after 16 hrs by beta-lactamase reporter gene assay relative to control. In kind it is cell-based. To be noted: HEK-293T. For orientation: In a reporter assay the amount or activity of a reporter protein is the signal.

A short description of data set [2]: Cytotoxicity against HEK293T cells expressing FXR and beta-lactamase genes assessed as inhibition of cell viability at 40 uM after 16 hrs by CellTiter-Glo luminescent assay relative to control. The class given is cell-based, HEK-293T. Particulars: human, read-out: INH. The gist of the method: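 Viability run alongside the agonist assay in the same GeneBLAzer FXR HEK 293T cells: 20,000 cells/well in phenol red-free DMEM with 2% charcoal/dextran-treated FBS, 0.5% DMSO, 16 h at 37°C. Cooled 20 min, then CellTiter-Glo added for 20 min in dark; luminescence read.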

The target in data set [3] is T1, Bile acid receptor (Homo sapiens). Briefly: Agonist activity at human FXR.
Data set [4] has the same target. Briefly: Antagonist activity at human GST-tagged FXR at 493 nM after 20 mins by TR-FRET assay relative to control. For orientation: TR-FRET usually uses a lanthanide donor and a delayed reading to cut background.
Data set [5] has the same target. Briefly: Ratio of E16 IC50 to compound IC50 for human GST-tagged FXR after 20 mins by TR-FRET assay.
Data set [6] has the same target. Nature of the data set: Agonist activity at FXR (unknown origin) expressed in HEK293T cells after 16 hrs by beta-lactamase reporter gene assay relative to control. In kind it is cell-based. To be noted: HEK-293T.
The target is the same in data set [7]. Briefly: Inhibition of GW4064-induced transactivation of FXR (unknown origin) expressed in HEK293T cells at 1 uM after 16 hrs by beta-lactamase reporter gene assay relative to control. In kind it is cell-based. Particulars: HEK-293T.
For data set [8] the target is unchanged. Briefly: Antagonist activity at human GST-tagged FXR at 40 uM after 20 mins by TR-FRET assay relative to control.
For data set [9] the target is unchanged. Nature of the data set: Antagonist activity at human GST-tagged FXR at 164 nM after 20 mins by TR-FRET assay relative to control.
Data set [10] shares this target. Nature of the data set: Antagonist activity at human GST-tagged FXR at 13.3 uM after 20 mins by TR-FRET assay relative to control.
Data set [11] deals with T2, Bile acid receptor (Homo sapiens, UniProt Q96RI1).
T2 sequence (Q96RI1 whole entry): T1 sequence (whole entry)
Briefly: Antagonist activity at human GST-tagged FXR after 20 mins by TR-FRET assay.

Data set [12] concerns the target T2, Bile acid receptor. Nature of the data set: Inhibition of GW4064-induced transactivation of FXR (unknown origin) expressed in HEK293T cells after 16 hrs by beta-lactamase reporter gene assay. The class given is cell-based, HEK-293T.

Results on 25 molecules are retold here after ChEMBL document CHEMBL3259745, “Identification of trisubstituted-pyrazol carboxamide analogs as novel and potent antagonists of farnesoid X receptor” (Bioorg Med Chem, 2014).

As usually defined, the inhibition is the drop in the measured response relative to a control, in per cent. By IC50 is commonly meant the concentration at which inhibition is half-maximal. A lower IC50 goes with higher potency.

Calls of active or inactive are those of the source. The calls are words filed in the database; no cut-off is given here.

Take `O=C(Nc1ccc(S(=O)(=O)N2CCOCC2)cc1)c1cn(-c2ccccc2)nc1-c1ccccc1`: the inhibition in data set [1] amounted to 18.6%; in data set [4], 12.7%. In addition, the cytotoxicity at 16 h, 40 µM in [2] came out at 7.4%. Besides, in data set [3], the outcome was inactive.

For `Cc1ccc(-c2nn(-c3ccc(F)cc3)cc2C(=O)Nc2ccc(C)c(S(=O)(=O)N3CCOCC3)c2)cc1`, in data set [5], the Ratio IC50 was 3. Also, the figures for the inhibition in [1] and in data set [4] were 72% and 95%, respectively. Moreover, in [2], the cytotoxicity at 16 h, 40 µM is 18.5%. Also, in [6], the result was inactive.

On to `COc1cccc(Cn2cc(C(=O)N(C)c3ccc(C)c(S(=O)(=O)N4CCOCC4)c3)c(-c3cccc(OC)c3)n2)c1`, for which the inhibition entry in [7] is “inactive”. For the same molecule, the inhibition in [1] is 23.8%; in [8], 69.7%. For the same molecule, the cytotoxicity at 16 h, 40 µM in data set [2] was found to be 19.7%. In addition, the result in [6] was inactive.

Turning to `COc1cccc(Cn2cc(C(=O)Nc3ccc(C)c(S(=O)(=O)N4CCOCC4)c3)c(-c3ccc(C(F)(F)F)cc3)n2)c1`, the inhibition in [9] turned out to be 109%; in [1] it was 97.6%. The cytotoxicity at 16 h, 40 µM in data set [2] was under 5%. Moreover, in data set [6], the outcome was inactive.

As to `Cc1ccc(-c2nn(-c3ccccc3)cc2C(=O)Nc2cccc(S(=O)(=O)N3CCOCC3)c2)cc1`, the values for the inhibition in data set [1] and in data set [4] were 32.8% and 27.5%, respectively. Besides, the cytotoxicity at 16 h, 40 µM in [2] was determined as 5.4%. For the same molecule, the result in data set [3] was inactive.

For the molecule `O=C(Nc1ccc(F)c(S(=O)(=O)N2CCOCC2)c1)c1cnn(-c2ccccc2)c1`, the inhibition was 83.8% in data set [10] and 80.3% in [1]. The results for the IC50 against Bile acid receptor [11] and at Bile acid receptor [12] were 8.3 µM and 9.4 µM, respectively. The cytotoxicity at 16 h, 40 µM in [2] stood at 27.4%. In addition, the outcome in data set [3] was inactive.

As to `O=C(Nc1cccc(S(=O)(=O)N2CCOCC2)c1)c1cn(-c2ccccc2)nc1-c1ccccc1`, the results for the inhibition in data set [1] and in data set [4] were 54.9% and 44.4%, respectively. For the same molecule, the cytotoxicity at 16 h, 40 µM in [2] amounted to 7.1%. In [3], the result was inactive.

On to `COc1cccc(Cn2cc(C(=O)Nc3ccc(C)c(S(=O)(=O)N4CCOCC4)c3)c(-c3cccc(OC)c3)n2)c1`, for which the inhibition in [1] was determined as 89.4%; in [4] it was 114%. Also, in data set [2], the cytotoxicity at 16 h, 40 µM is under 5%. In data set [6], the outcome was inactive.

For the molecule `CC(C)c1onc(-c2c(Cl)cccc2Cl)c1COc1ccc(/C=C/c2cccc(C(=O)O)c2)c(Cl)c1`, the cytotoxicity at 16 h, 40 µM in data set [2] is under 5%.

Take `Cc1ccc(-c2nn(-c3cccc(C(F)(F)F)c3)cc2C(=O)Nc2ccc(C)c(S(=O)(=O)N3CCOCC3)c2)cc1`: the inhibition in [9] was 77.5%; in data set [1] it was 54.8%. Further, the Ratio IC50 in data set [5] turned out to be 3. In addition, the cytotoxicity at 16 h, 40 µM in data set [2] turned out to be 7.3%. In addition, the outcome in data set [6] was inactive.

On to `O=C(Nc1cccc(S(=O)(=O)N2CCOCC2)c1)c1cn(-c2ccccc2)nc1-c1ccc(F)cc1`, for which the inhibition in data set [1] was 42.6%; in data set [4] it was 53.3%. Moreover, the cytotoxicity at 16 h, 40 µM in data set [2] was 16.3%. In addition, the outcome in data set [3] was inactive.

On to `Cc1ccc(NC(=O)c2cnn(-c3cccnc3)c2)cc1S(=O)(=O)N1CCOCC1`, for which the inhibition in [10] came to 18.8%; in data set [1], 16.1%. Besides, the cytotoxicity at 16 h, 40 µM in [2] stood at 27.9%. Also, in data set [3], the outcome was inactive.

With `COCCc1nn(Cc2cccc(OC)c2)cc1C(=O)Nc1ccc(C)c(S(=O)(=O)N2CCOCC2)c1`, the inhibition was found to be 114% in data set [10] and 95.9% in data set [1]. Besides, the cytotoxicity at 16 h, 40 µM in [2] is under 5%. Moreover, the result in data set [6] was inactive.

Consider `O=C(Nc1ccc(S(=O)(=O)N2CCOCC2)cc1)c1cn(-c2ccccc2)nc1-c1ccc(F)cc1`, for which the figures for the inhibition in data set [9] and in data set [1] were 21.2% and 34.7%, respectively. Moreover, in [2], the cytotoxicity at 16 h, 40 µM was under 5%. In addition, the result in data set [3] was inactive.

Consider `COCCc1nn(C(C)C)cc1C(=O)Nc1ccc(C)c(S(=O)(=O)N2CCOCC2)c1`, for which the inhibition was 62.5% in [1] and 98.2% in data set [8]. Moreover, the cytotoxicity at 16 h, 40 µM in [2] is under 5%. Also, the outcome in [6] was inactive.

As for `Cc1ccc(-c2nn(Cc3cccc(C(F)(F)F)c3)cc2C(=O)Nc2ccc(C)c(S(=O)(=O)N3CCOCC3)c2)cc1`, the inhibition in data set [9] amounted to 99.2%; in [1], 93.4%. The cytotoxicity at 16 h, 40 µM in data set [2] was under 5%. The result in data set [6] was inactive.

Regarding `Cc1ccc(-c2nn(C(C)C)cc2CNc2ccc(C)c(S(=O)(=O)N3CCOCC3)c2)cc1`, the inhibition in data set [10] was 99.5%; in [1], 36.8%. Also, the inhibition entry in data set [7] is “inactive”. For the same molecule, the cytotoxicity at 16 h, 40 µM in [2] amounted to 10.5%. Besides, the result in data set [6] was inactive.

For `Cc1ccc(NC(=O)c2cnn(-c3ccccc3)c2C(F)(F)F)cc1S(=O)(=O)N1CCOCC1`, the inhibition in data set [10] is 99.8%; in [1], 101%. The IC50 against Bile acid receptor [11] was 0.996 µM; on Bile acid receptor [12] it was 11.8 µM. In [2], the cytotoxicity at 16 h, 40 µM was 51.3%. Also, the result in [3] was inactive.

As to `Cc1ccc(-c2nn(CCCCO)cc2C(=O)Nc2ccc(C)c(S(=O)(=O)N3CCOCC3)c2)cc1`, the inhibition in data set [1] was determined as 97.6%; in data set [4], 89.3%. Further, the cytotoxicity at 16 h, 40 µM in data set [2] was found to be 5.9%. Further, the result in data set [6] was inactive.

Take `Cc1ccc(NC(=O)c2c(C)nn(-c3ccccc3)c2C)cc1S(=O)(=O)N1CCOCC1`: the inhibition was 70.6% in [10] and 99% in [1]. For the same molecule, the figures for the IC50 against Bile acid receptor [11] and at Bile acid receptor [12] were 3.3 µM and 11.8 µM, respectively. The cytotoxicity at 16 h, 40 µM in [2] is 47.4%. The result in [3] was inactive.

For `Cc1ccc(-c2nn(-c3ccc(Cl)cc3Cl)cc2C(=O)Nc2ccc(C)c(S(=O)(=O)N3CCOCC3)c2)cc1`, the inhibition worked out at 120% in [9] and 89.9% in data set [1]. The Ratio IC50 in [5] was determined as 3. Besides, the cytotoxicity at 16 h, 40 µM in data set [2] was under 5%. Besides, in data set [6], the outcome was inactive.

`Cc1ccc(-c2nn(-c3ccccc3)cc2C(=O)Nc2ccc(C)c(S(=O)(=O)N3CCOCC3)c2)cc1`: the figures for the inhibition in data set [9] and in [1] were 100% and 77.2%, respectively. In addition, the cytotoxicity at 16 h, 40 µM in data set [2] worked out at 17.9%. The outcome in data set [3] was inactive.

Regarding `Cc1cccc(-n2ncc(C(=O)Nc3cccc(S(=O)(=O)N4CCOCC4)c3)c2C)c1`, the inhibition came out at 85.1% in [10] and 66.9% in data set [1]. For the same molecule, the IC50 came to 6.6 µM at Bile acid receptor [11] and 29.3 µM against Bile acid receptor [12]. Also, in [2], the cytotoxicity at 16 h, 40 µM was under 5%. Moreover, the result in [3] was inactive.

As to `Cc1ccc(-c2nn(-c3cccc(Cl)c3)cc2C(=O)Nc2ccc(C)c(S(=O)(=O)N3CCOCC3)c2)cc1`, the inhibition stood at 99.3% in [9] and 60.6% in data set [1]. In addition, the Ratio IC50 in data set [5] was determined as 3. In data set [2], the cytotoxicity at 16 h, 40 µM was under 5%. The outcome in data set [6] was inactive.

As for `C[C@H](CCC(=O)O)[C@H]1CC[C@H]2[C@@H]3CC[C@@H]4C[C@H](O)CC[C@]4(C)[C@H]3CC[C@]12C` [LITHOCHOLIC ACID], the cytotoxicity at 16 h, 40 µM in data set [2] was under 5%.
